“And” between values parts separate entries of the source, which are not always exact repeats. Equal values may be shown once. “Also recorded” adds a separate entry of the source. Read-outs that look alike come from different tables or passages of the source.
Columns and labels:
[1] = Study 2; format: in vivo, human
[2] = cited from earlier work
[3] = Study 1; format: in vivo, human
[4] = Assessment of safety and tolerability in Study 1 and Study 2; format: in vivo, human
How it was run: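 Single 30 mg oral dose given after a >8-h fast with 180 mL (Study 1) or 240 mL (Study 2) water. Safety was assessed from AEs, laboratory abnormalities, physical examination, vital signs and 12-lead ECGs taken after 10-min supine rest. ECG times: Study 1 at screening, predose, 6, 48 and 264 h; Study 2 at screening, predose, 6 h, 144 h and follow-up. Participants stayed in-house to 144 h, with follow-up on Days 8–10 and 12.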

[5] = cited from earlier work; remark: listed apart in the source
[6] = tested on: human plasma proteins; settings: independent of drug concentrations from 250 to 1000 ng/mL; cited from earlier work
[7] = single oral 45 mg dose of [14C] radiolabeled dacomitinib; cited from earlier work
[8] = severe hepatic impairment, single oral dacomitinib 30 mg
[9] = mild hepatic impairment, single oral dacomitinib 30 mg
[10] = Study 1 and Study 2, single oral dose of 30 mg
[11] = Study 2, severe hepatic impairment

Q: What does the source list for `O=C(/C=C/CN1CCCCC1)Nc1cc2c(Nc3ccc(F)c(Cl)c3)ncnc2cc1O` [PF-05199265, O-desmethyl dacomitinib]?
A: AUCinf decrease compared with normal liver function [1, 8]: 19%; Cmax decrease compared with normal liver function [1, 8]: 66%

Q: Which “decrease in AUC versus normal hepatic function” value ([2]; cancer patients with mild hepatic impairment (n = 7)) does the source give for `C=CC(=O)Nc1cc(Nc2nccc(-c3cn(C)c4ccccc34)n2)c(OC)cc1N(C)CCN(C)C` [osimertinib] here?
A: The value was 63%.

Q: And the “decrease in AUC versus normal hepatic function” value ([2]; cancer patients with moderate hepatic impairment (n = 5))?
A: Its value is 68%.

Q: For `COc1cc2ncnc(Nc3ccc(F)c(Cl)c3)c2cc1NC(=O)/C=C/CN1CCCCC1` [Dacomitinib], which “adjusted GMR for Cmax,u (90% CI)” value ([3]; Study 1, mild hepatic impairment vs normal hepatic function, printed as ratio) is on record?
A: The value was 1.00 (90% CI 0.69–1.44).

Q: And the “AUCinf and Cmax compared with normal hepatic function” value ([3]; Study 1, mild hepatic impairment, single oral dacomitinib 30 mg)?
A: The value was “unchanged; also recorded: similar”.

Q: And the “AUCinf decrease compared with normal hepatic function” value [3, 9]?
A: The value was 6%.

Q: What about the “Cmax increase compared with normal hepatic function” value [3, 9] of the same molecule?
A: The value was 3%.

Q: What about the “Cmax decrease compared with normal hepatic function” value ([3]; moderate hepatic impairment, single oral dacomitinib 30 mg) of the same molecule?
A: Its value is 20%.

Q: What about the AEs reported ([4]; Study 1, normal hepatic function or mild hepatic impairment groups) of the same molecule?
A: Its AEs reported is “no AEs were reported”.

Q: And the “serious AEs, discontinuations, treatment-related deaths” value [4, 10]?
A: The value was “no serious AEs, discontinuations due to study treatment, or treatment-related deaths”.

Q: And the “vital signs, laboratory values, ECG measurements” value [4, 10]?
A: Its value is “No clinically significant changes”.

Q: What about the AEs reported ([4]; Study 2, normal hepatic function or severe hepatic impairment groups) of the same molecule?
A: The AEs reported was “no AEs were reported”.

Q: What about the tolerability ([4]; single oral dose of 30 mg, healthy participants and participants with mild, moderate, or severe hepatic impairment) of the same molecule?
A: Its tolerability is “well tolerated”.

Q: What about the “correlation of concentrations with changes in corrected QT interval” value [5] of the same molecule?
A: Its value is “not found to correlate”.

Q: What about the “in vitro binding to human plasma proteins” value [6] of the same molecule?
A: Its value is “approximately 98%”.

Q: What about the “radioactivity recovered in feces” value [7] of the same molecule?
A: The value was 79%.

Q: And the “radioactivity recovered in feces as dacomitinib” value [7]?
A: Its value is 20%.

Q: And the “radioactivity recovered in urine” value [7]?
A: Its value is 3%.

Q: And the “radioactivity recovered in urine as dacomitinib” value [7]?
A: Its value is less than 1%.

Q: And the “AUCinf,u increase compared with normal hepatic function” value [1, 11]?
A: The value was 32%.

Q: And the “Cmax,u increase compared with normal hepatic function” value [1, 11]?
A: Its value is “approximately 69%”.

Q: What about the “adjusted GMR for Cmax,u (90% CI)” value ([1]; Study 2, severe hepatic impairment vs normal hepatic function, printed as ratio) of the same molecule?
A: Its value is 1.69 [90% CI 1.08–2.63].

Q: And the “AUCinf increase compared with normal hepatic function” value [1, 8]?
A: The value was 4% and 4.4%.

Source: publication PMC8930943 (Clinical Drug Investigation, 2022)
